Experimental data published in ChEMBL document CHEMBL1146352, “Synthesis of furopyrazole analogs of 1-benzyl-3-(5-hydroxymethyl-2-furyl)indazole (YC-1) as novel anti-leukemia agents” (2007).
Activity calls are given as the source filed them. The rule behind the calls is not given here.

What was measured:
HL-60 [1] = assay: Cytotoxicity against HL60 cells by Propidium iodide exclusion assay; format: functional; settings: Homo sapiens, read-out: ED50 (the source's name)
Outline: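 HL-60 cells seeded at 2.5 × 10⁵ cells/mL and treated at a range of concentrations for 24, 48 and 72 h at 37 °C. Viable cells were scored by propidium iodide exclusion on flow cytometry. Viability is given as the ratio of treated to control cells. ED50 derived; three independent experiments, mean ± SD.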

HT60 = assay: Induction of apoptosis in […] cells at 26 uM after 48 hrs; format: functional, cell-based; settings: Homo sapiens
Outline: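 HL-60 cells were cultured 72 h or 48 h with compound, with 0.1% (v/v) DMSO as the control. Nuclei were stained with DAPI and examined microscopically (400×) for nuclear shrinkage and chromatin condensation.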

HL-60 (Homo sapiens) = assay: Induction of apoptosis in HL-60 cells after 72 hrs
HL-60 [2] = assay: Induction of HL60 cell differentiation assessed as nitroblue tetrazolium reduction activity at 26 uM after 72 hrs; format: functional, Homo sapiens; set-up: scale not given: the % may be the effect or the level left
Outline: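 Cells treated 72 h (ATRA co-treatment at 1 µM where stated) were suspended in HBSS at 1 × 10⁶ cells/mL. Mixed with an equal volume of HBSS stock containing 1 mg/ml NBT and 5 µg/mL TPA, then held 30 min at 37 °C. Cells with formazan deposits were counted microscopically, at least 200 cells. Three experiments, each in duplicate.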

Compound | EC50 (HL-60 [1]) | AD50 (HT60) | Activity (HL-60 (Homo sapiens)) | Activity (HL-60 [2])
Cc1cc2c(o1)c(-c1ccc(C(=O)O)cc1)nn2-c1ccccc1 | > 20 µM |  |  | 
Cc1cc2c(o1)c(-c1ccc(C(=O)O)cc1)nn2Cc1ccccc1 | > 20 µM |  |  | 
Cc1cc2c(o1)c(-c1ccc(CO)cc1)nn2-c1ccccc1 | > 20 µM |  |  | 
OCc1ccc(-c2nn(Cc3ccccc3)c3ccccc23)o1 |  | Active | inactive | 3.56%
